According to paper PMC7826400 (Proceedings of the National Academy of Sciences of the …, 2021):
Like-named read-outs stand apart in the source and are kept apart here. Blank lines part the entries; values can stand above or below the compound they belong to.

What was measured:
MdCMS_1 = assay: DTNB endpoint assay, Lineweaver-Burk; type: biochemical, Malus domestica; conditions: read-out: Km ± SE
How it was run: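 Recombinant apple enzyme expressed in E. coli BL21 (ORF with or without putative chloroplast transit peptide) and purified. Activity measured by DTNB (Ellman's reagent) endpoint assay. Acetyl-CoA was varied with pyruvate held saturating at 10 mM. Absorbance was corrected against an identical mixture lacking α-ketoacid. Km was obtained by regression of Lineweaver–Burk plots, with two to three replications per regression.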

MdIPMS1 [1] = biological target: T1, MdIPMS1 (Malus domestica, UniProt A0A498I0D3); assay: DTNB endpoint assay, feedback inhibition; type: biochemical; conditions: 10 mM α-ketoisovalerate; threonine range 0 to 10 mM
T1 sequence (A0A498I0D3 59-236): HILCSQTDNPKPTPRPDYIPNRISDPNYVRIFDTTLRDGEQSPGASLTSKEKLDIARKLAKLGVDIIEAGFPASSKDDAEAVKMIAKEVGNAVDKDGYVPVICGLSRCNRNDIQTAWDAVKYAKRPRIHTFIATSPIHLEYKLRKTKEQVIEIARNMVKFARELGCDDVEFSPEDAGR
T1 sequence (A0A498I0D3 250-642): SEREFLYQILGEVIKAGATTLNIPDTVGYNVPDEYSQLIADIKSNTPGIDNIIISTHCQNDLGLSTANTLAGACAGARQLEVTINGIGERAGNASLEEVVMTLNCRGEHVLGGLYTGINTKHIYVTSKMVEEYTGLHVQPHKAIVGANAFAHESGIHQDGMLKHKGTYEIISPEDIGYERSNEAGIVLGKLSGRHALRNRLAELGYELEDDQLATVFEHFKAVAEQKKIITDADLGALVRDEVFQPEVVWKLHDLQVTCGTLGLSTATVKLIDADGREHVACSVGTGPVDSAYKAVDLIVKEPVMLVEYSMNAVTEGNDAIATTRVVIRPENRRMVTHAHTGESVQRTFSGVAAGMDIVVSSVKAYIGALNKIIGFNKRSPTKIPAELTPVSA

MdIPMS2 [2] = biological target: T2, MdIPMS2 (Malus domestica, UniProt A0A498KQL4); assay: DTNB endpoint assay, feedback inhibition; type: biochemical; conditions: 10 mM α-ketoisovalerate; threonine range 0 to 10 mM
T2 sequence (A0A498KQL4 64-634): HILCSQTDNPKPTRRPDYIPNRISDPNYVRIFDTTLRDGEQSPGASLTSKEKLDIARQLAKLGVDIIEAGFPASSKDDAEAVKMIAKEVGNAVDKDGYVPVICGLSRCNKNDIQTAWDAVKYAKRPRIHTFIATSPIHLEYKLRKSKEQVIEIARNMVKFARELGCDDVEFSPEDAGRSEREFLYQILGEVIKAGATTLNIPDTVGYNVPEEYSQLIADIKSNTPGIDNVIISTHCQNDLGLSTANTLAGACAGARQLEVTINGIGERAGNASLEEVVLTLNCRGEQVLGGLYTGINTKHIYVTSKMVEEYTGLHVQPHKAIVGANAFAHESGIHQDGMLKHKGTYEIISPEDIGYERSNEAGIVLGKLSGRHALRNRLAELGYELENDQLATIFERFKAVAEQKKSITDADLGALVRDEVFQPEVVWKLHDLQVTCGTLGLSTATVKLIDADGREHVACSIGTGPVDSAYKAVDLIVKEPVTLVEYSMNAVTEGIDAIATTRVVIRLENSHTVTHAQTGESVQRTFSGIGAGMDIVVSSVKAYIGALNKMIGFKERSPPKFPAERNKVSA

MdIPMS2 [3] = biological target: T2, MdIPMS2; assay: DTNB endpoint assay, feedback inhibition; type: biochemical; conditions: read-out: % inhibition at 0.05 mM
MdIPMS1 [4] = biological target: T1, MdIPMS1; assay: DTNB endpoint assay, feedback inhibition; type: biochemical; conditions: read-out: % inhibition at 0.05 mM

Km (MdCMS_1; saturating (10 mM) pyruvate): 6.6 ± 0.9 µM
Structure (SMILES): CC(=O)SCCNC(=O)CCNC(=O)[C@H](O)C(C)(C)COP(=O)(O)OP(=O)(O)OC[C@H]1O[C@@H](n2cnc3c(N)ncnc32)[C@H](O)[C@@H]1OP(=O)(O)O [Acetyl-CoA]

Structure (SMILES): C[C@@H](O)[C@H](N)C(=O)O [threonine]
% inhibition (MdIPMS1 [1]): both MdIPMS proteins were inhibited by elevated levels of threonine | % inhibition (MdIPMS2 [2]): both MdIPMS proteins were inhibited by elevated levels of threonine

inhibition at 50 µM (MdIPMS2 [3]): 70% | inhibition at 50 µM (MdIPMS1 [4]): 40%
Structure (SMILES): CC(C)C[C@H](N)C(=O)O [leucine]

Km (MdCMS_1; co-substrate acetyl-CoA): 2450 µM
Structure (SMILES): CC(=O)C(=O)O [Pyruvate]

Km (MdCMS_1; co-substrate acetyl-CoA): 3560 µM
Structure (SMILES): CCC(=O)C(=O)O [α-Ketobutyrate]
